Assay results taken from ChEMBL document CHEMBL4808167, “Design, Synthesis, and Evaluation of Small Molecule Gαq/11 Protein Inhibitors for the Treatment of Uveal Melanoma” (J Med Chem, 2021).
Calls of active or inactive are those of the source. No cut-off for these calls is given here.

Tests used:
[1] = AUC(0 to t) in ICR mouse at 10 mg/kg, iv measured upto 24 hrs by LC-MS/MS analysis; type: ADME, organism-based; set-up: route intravenous, dose 10 mg/kg, time <=24; conditions: in vivo
How it was run: (§1)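 Single dose in male ICR mice, 10 mg/kg iv or 30 mg/kg po, dissolved in 5% DMSO/95% saline. Blood drawn by catheter at 0, 5, 15, 30 min and 1, 2, 4, 6, 8, 24 h. Plasma spun 6800g 6 min at 2−8 °C, stored −80 °C, quantified by LC−MS/MS. Noncompartmental parameters, mean ± SD, n = 6.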

[2] = Induction of apoptosis in human 921 cells assessed as late apoptotic cells at 5 uM after 48 hrs by Annexin-V-FITC/propidium iodide staining based flow cytometry (reference value: 2.52%); type: functional
[3] = Tmax in ICR mouse at 30 mg/kg, po measured upto 24 hrs by LC-MS/MS analysis; type: ADME, organism-based; conditions: in vivo
How it was run: (§2)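 Single-dose PK in male ICR mice (n = 6): 10 mg/kg iv or 30 mg/kg po, vehicle 5% DMSO/95% saline. Blood (30 μL) by catheter at 0, 5, 15, 30 min and 1, 2, 4, 6, 8, 24 h; plasma by centrifugation, stored −80 °C, measured by LC–MS/MS. Parameters from noncompartmental analysis, mean SD.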

[4] = Induction of apoptosis in human 921 cells assessed as early apoptotic cells at 5 uM after 48 hrs by Annexin-V-FITC/propidium iodide staining based flow cytometry (reference value: 3.39%); type: functional
[5] = Volume of distribution at steady state in ICR mouse at 10 mg/kg, iv measured upto 24 hrs by LC-MS/MS analysis; type: ADME, organism-based; conditions: in vivo, read-out: Vdss; how it was run: as §2
[6] = Induction of apoptosis in human MP41 cells assessed as late apoptotic cells at 15 uM after 48 hrs by Annexin-V-FITC/propidium iodide staining based flow cytometry (reference value: 3.28%); type: functional
[7] = molecular target: T1, GNAQ/GNA11 (Homo sapiens) (UniProt P50148+P29992); experiment: Inhibition of Galphaq/11 in human MP41 cells assessed as induction of YAP phosphorylation at 5 to 15 uM after 48 hrs by Western blot analysis; type: cell-based; conditions: dose 5-15 µM
How it was run: (§3)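 92.1 and MP41 cells plated overnight, then exposed to compound 48 h. Lysed in ice-cold buffer and protein quantified by BCA. Resolved on 8−12% SDS−PAGE and transferred to PVDF. Probed for p-YAP Ser127, total YAP, p-ERK1/2 Thr202/Tyr204 and total ERK1/2, with GAPDH as loading control. ECL detection, triplicate.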

[8] = Induction of apoptosis in human 921 cells assessed as viable cells at 15 uM after 48 hrs by Annexin-V-FITC/propidium iodide staining based flow cytometry (reference value: 93.8%); type: functional; conditions: read-out: Activity
[9] = test system: 921; experiment: Inhibition of cell invasion in human 921 cells at 5 to 15 uM incubated for 48 hrs by transwell assay; type: functional, cell-based; conditions: dose 5-15 µM
How it was run: (§4)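 92.1 or MP41 cells (1 × 10⁴/well) seeded in serum-free medium in the upper transwell chamber, with 20% FBS medium below. Left overnight, then treated 48 h. Non-migrated cells swabbed off; cells on the lower side stained with crystal violet 30 min and counted by light microscopy (×40 for migration, ×100 for invasion). Mean ± SD, n = 3.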

[10] = molecular target: T1, GNAQ/GNA11 (Homo sapiens); experiment: Inhibition of Galphaq/11 in human MP41 cells assessed as induction of YAP phosphorylation at 15 to 30 uM after 48 hrs by Western blot analysis; type: cell-based; conditions: dose 15-30 µM; how it was run: as §3
[11] = molecular target: T1, GNAQ/GNA11 (Homo sapiens); experiment: Inhibition of Galphaq/11 in human MP41 cells xenografted mouse tumor tissue assessed as inhibition of ERK phosphorylation at 10 to 30 mg/kg, ip administered for 21 consecutive days by Western blot analysis; type: organism-based; conditions: dose 10-30 mg/kg, time 21.0 day
How it was run: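 MP41 xenograft tumours from mice given 10 or 30 mg/kg/day ip for 21 consecutive days were analysed by Western blot. Probed for p-YAP, YAP, p-ERK and ERK, with GAPDH as loading control. Representative of triplicate experiments.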

[12] = Induction of apoptosis in human MP41 cells assessed as early apoptotic cells at 30 uM after 48 hrs by Annexin-V-FITC/propidium iodide staining based flow cytometry (reference value: 2.96%); type: functional
[13] = Toxicity in nude BALB/c mouse xenografted with human MP41 cells assessed as effect on body weight at 10 to 30 mg/kg, ip administered once daily for 21 days and measured every 3 days; type: organism-based; conditions: in vivo, 504 h, dose 10-30 mg/kg, time 21 day
How it was run: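 Nude BALB/c mice bearing serially passaged MP41 tumour slices (tertiary recipients, n = 8/group, randomized) dosed ip daily for 21 days at 10 or 30 mg/kg/d or vehicle. Body weight monitored every 3 days. Tissues collected at sacrifice, fixed in 4% paraformaldehyde 24 h, paraffin-embedded, H&E stained, viewed at ×100.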

[14] = Half life in ICR mouse at 10 mg/kg, iv measured upto 24 hrs by LC-MS/MS analysis; type: ADME, organism-based; conditions: in vivo; how it was run: as §1
[15] = Induction of apoptosis in human 921 cells assessed as early apoptotic cells at 15 uM after 48 hrs by Annexin-V-FITC/propidium iodide staining based flow cytometry (reference value: 3.39%); type: functional
[16] = Induction of apoptosis in human 921 cells assessed as viable cells at 5 uM after 48 hrs by Annexin-V-FITC/propidium iodide staining based flow cytometry (reference value: 93.8%); type: functional; conditions: read-out: Activity
[17] = test system: CHO; experiment: Cytotoxicity against chinese hamster CHO cells overexpressing M1 receptor assessed as cell viability upto 20 uM for 24 hrs by CCK8 assay; type: cell-based, Cricetulus griseus
How it was run: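 CHO cells stably expressing the M₁ receptor were treated with a range of compound concentrations for 2 h or 24 h. Viability measured by CCK-8 and given as percentage. Mean ± SD of three independent experiments.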

[18] = test system: 921; experiment: Inhibition of cell migration in human 921 cells at 15 uM incubated for 48 hrs by transwell migration assay; type: functional, cell-based; how it was run: as §4
[19] = MRT(0 to t) in ICR mouse at 10 mg/kg, iv measured upto 24 hrs by LC-MS/MS analysis; type: ADME, organism-based; conditions: in vivo; how it was run: as §2
[20] = test system: 921; experiment: (§5) Antiproliferative activity against human 92.1 cells assessed as inhibition of cell growth after 72 hrs by CCK8 assay; type: functional, cell-based
How it was run: (§6)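 92.1 or MP41 cells in RPMI-1640 with 10% FBS were seeded at 3 × 10³ cells/well. Exposed to serial concentrations for 72 h at 37 °C, 5% CO₂. CCK-8 added for 1−4 h, absorbance read at 450 nm. IC₅₀ from concentration−response curve fit, mean ± SD.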

[21] = as §5; type: functional, cell-based; conditions: Homo sapiens, 921, 72 h; how it was run: as §6
[22] = Induction of apoptosis in human MP41 cells assessed as viable cells at 15 uM after 48 hrs by Annexin-V-FITC/propidium iodide staining based flow cytometry (reference value: 93.6%); type: functional; conditions: read-out: Activity
[23] = test system: 921; experiment: Inhibition of colony formation in human 921 cells at 1 to 5 uM after 9 days by crystal violet staining based light microscopic analysis; type: functional, cell-based; conditions: dose 1-5 µM, time 9.0 day
How it was run: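 Cells seeded 4 × 10³/well, incubated overnight at 37 °C, 5% CO₂, then exposed to compound for 9 days until colonies visible, medium and inhibitor replaced every 3 days. Fixed in 4% paraformaldehyde 15 min, crystal violet-stained 30 min, colonies counted. Repeated twice.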

T1 sequence (P29992 whole entry, looked up): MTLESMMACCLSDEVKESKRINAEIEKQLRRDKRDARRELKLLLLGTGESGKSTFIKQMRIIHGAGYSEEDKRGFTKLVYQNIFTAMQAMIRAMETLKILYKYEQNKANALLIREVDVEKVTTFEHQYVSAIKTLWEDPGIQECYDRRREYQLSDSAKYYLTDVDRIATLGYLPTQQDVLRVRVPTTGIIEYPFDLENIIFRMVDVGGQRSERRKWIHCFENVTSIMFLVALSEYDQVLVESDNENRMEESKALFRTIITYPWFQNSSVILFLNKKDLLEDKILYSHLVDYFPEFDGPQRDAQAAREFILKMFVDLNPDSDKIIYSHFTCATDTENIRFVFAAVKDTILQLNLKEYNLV
T1 sequence (P50148 whole entry, looked up): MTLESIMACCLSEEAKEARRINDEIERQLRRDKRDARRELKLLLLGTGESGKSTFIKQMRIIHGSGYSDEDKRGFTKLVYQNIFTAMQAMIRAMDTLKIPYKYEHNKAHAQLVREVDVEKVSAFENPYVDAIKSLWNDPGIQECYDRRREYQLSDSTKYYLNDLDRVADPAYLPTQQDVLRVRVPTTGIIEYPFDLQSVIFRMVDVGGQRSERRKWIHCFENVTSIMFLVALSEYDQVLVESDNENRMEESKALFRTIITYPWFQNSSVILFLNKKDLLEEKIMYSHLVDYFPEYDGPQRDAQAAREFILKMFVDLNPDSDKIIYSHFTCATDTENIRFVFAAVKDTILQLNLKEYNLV

AUC(0-t) at 24 h [1]: 2140 ng·h/mL
Tmax [3]: 25.2 min
Vd [5]: 4.53 L/kg
inhibition [7]: Active
inhibition [10]: Active
inhibition [11]: Active
half-life [14]: 70.2 min
MRT last at 24 h [19]: 55.8 min
Compound: CC[C@@H](C)[C@H](N)C(=O)N1CCn2cc(-c3ccccc3)nc2[C@@H]1CC1CCCCC1
Activity [2]: 3.4%
Activity [4]: 6.08%
Activity [6]: 4.42%
viability at 15 µM [8]: 79.6%
inhibition [9]: Active
Activity [12]: 17.9%
Activity [13]: Non-Toxic
Activity [15]: 13.1%
viability at 5 µM [16]: 90.1%
Activity [17]: Non-Toxic
inhibition [18]: Active
Activity [20]: Dose-Dependent Effect
IC50 [21]: 10.1 µM
viability at 15 µM [22]: 90.2%
inhibition [23]: Active
